Source: ChEMBL document CHEMBL1795283, “Dihydro-β-agarofuran sesquiterpenes isolated from Celastrus vulcanicola as potential anti-Mycobacterium tuberculosis multidrug-resistant agents” (2011)
In brackets after ≈: the same amount, converted by molar mass.

Columns and labels:
[1] = test system: Mycobacterium tuberculosis; experiment: Antimycobacterial activity against Mycobacterium tuberculosis isolate 02TBDM039EP097 after 24 hrs by tetrazolium microplate assay; format: functional; settings: isolate 02TBDM039EP097, 24 h
Method in brief: (§1)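 TEMA broth microdilution; inoculum from 20–30-day-old slant growth suspended in Tween 80/0.2% BSA, adjusted to McFarland No. 1, final ca. 1.2 × 10⁶ CFU/mL. Compound mixed 1:1 with inoculum, DMSO solvent control; sealed plates incubated 37 °C 5 days, then MTT/Tween 80 added, 24 h 37 °C; yellow-to-purple colour change read. MIC = lowest concentration giving 100% inhibition; means of 3 or 4 replicates.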

[2] = test system: Mycobacterium tuberculosis; experiment: Antimycobacterial activity against Mycobacterium tuberculosis H37Rv after 24 hrs by tetrazolium microplate assay; format: functional; method in brief: as §1

`CC1(C)O[C@]23[C@H](O)[C@H]1[C@H](O)[C@H](O)[C@]2(C)[C@@H](O)CC[C@]3(C)O` was tested, and the MIC [1] was greater than 25 µg/mL and the MIC [2] was greater than 25 µg/mL.
Compound `CC(=O)O[C@H]1[C@@H]2[C@@H](OC(=O)c3cccnc3)[C@]3(OC2(C)C)[C@H](C)CC[C@H](OC(C)=O)[C@@]3(C)[C@H]1OC(=O)c1ccccc1` has an MIC [1] of 25 µg/mL (≈ 43.1 µM) and an MIC [2] greater than 25 µg/mL.
For `CC(=O)O[C@H]1[C@@H]2[C@@H](O)[C@]3(OC2(C)C)[C@H](C)CC[C@H](OC(C)=O)[C@@]3(C)[C@H]1OC(=O)c1ccccc1`, the MIC [1] was greater than 25 µg/mL and the MIC [2] was greater than 25 µg/mL.
With `CC(=O)O[C@H]1CC[C@](C)(O)[C@]23OC(C)(C)[C@H]([C@H](O)[C@H](OC(=O)c4ccccc4)[C@]12C)[C@H]3OC(C)=O` the MIC [1] was greater than 25 µg/mL and the MIC [2] was greater than 25 µg/mL.
`CC(=O)O[C@@H]1[C@@H]2[C@@H](OC(=O)c3ccccc3)[C@@]3(OC2(C)C)[C@@](C)([C@@H](OC(C)=O)CC[C@]3(C)O)[C@H]1OC(=O)c1ccccc1` gave an MIC [1] of 12.5 µg/mL (≈ 21 µM) and an MIC [2] greater than 25 µg/mL.
For `CC(=O)O[C@H]1CC[C@](C)(O)[C@]23OC(C)(C)[C@H]([C@H](OC(=O)[C@H](O)[C@@H](O)c4ccccc4)[C@H](OC(=O)c4ccccc4)[C@]12C)[C@H]3O`, the MIC [1] was greater than 25 µg/mL and the MIC [2] was greater than 25 µg/mL.
`CC(=O)O[C@@H]1[C@@H]2[C@@H](OC(=O)c3cccnc3)[C@@]3(OC2(C)C)[C@@](C)([C@@H](OC(C)=O)CC[C@]3(C)O)[C@H]1OC(=O)c1ccccc1` gave an MIC [1] greater than 25 µg/mL and an MIC [2] greater than 25 µg/mL.
Work on `CC(=O)O[C@H]1[C@@H]2[C@@H](OC(C)=O)[C@@]3(OC2(C)C)[C@@](C)([C@@H](OC(C)=O)CC[C@]3(C)O)[C@H]1OC(C)=O` yielded an MIC [1] greater than 25 µg/mL and an MIC [2] greater than 25 µg/mL.
`CC(=O)O[C@H]1[C@@H]2[C@@H](OC(C)=O)[C@@]3(OC2(C)C)[C@@](C)([C@@H](OC(C)=O)CC[C@]3(C)O)[C@H]1O` gave an MIC [1] greater than 25 µg/mL and an MIC [2] greater than 25 µg/mL.
Compound `CC(=O)O[C@H]1[C@@H]2[C@@H](O)[C@@]3(OC2(C)C)[C@@](C)([C@@H](OC(C)=O)CC[C@]3(C)O)[C@H]1O` has an MIC [1] greater than 25 µg/mL and an MIC [2] greater than 25 µg/mL.
Work on `CC(=O)O[C@H]1CC[C@@H](C)[C@]23OC(C)(C)[C@H]([C@H](OC(=O)/C=C\c4ccccc4)[C@H](OC(=O)c4ccccc4)[C@]12C)[C@H]3O` yielded an MIC [1] of 25 µg/mL (≈ 44.4 µM) and an MIC [2] greater than 25 µg/mL.
Compound `CC(=O)O[C@H]1CC[C@](C)(O)[C@]23OC(C)(C)[C@H]([C@H](OC(=O)/C=C\c4ccccc4)[C@H](OC(=O)c4ccccc4)[C@]12C)[C@H]3O` has an MIC [1] greater than 25 µg/mL and an MIC [2] greater than 25 µg/mL.
`CC(=O)O[C@H]1[C@@H]2[C@@H](OC(=O)c3ccccc3)[C@@]3(OC2(C)C)[C@@](C)([C@@H](OC(C)=O)CC[C@]3(C)O)[C@H]1OC(=O)c1ccccc1` gave an MIC [1] greater than 25 µg/mL and an MIC [2] greater than 25 µg/mL.
Compound `CC(=O)O[C@H]1[C@@H]2[C@@H](OC(=O)c3cccnc3)[C@@]3(OC2(C)C)[C@@](C)([C@@H](OC(C)=O)CC[C@]3(C)O)[C@H]1OC(=O)c1ccccc1` has an MIC [1] greater than 25 µg/mL and an MIC [2] greater than 25 µg/mL.
In the case of `CC(=O)O[C@H]1CC[C@@H](C)[C@]23OC(C)(C)[C@H](C[C@H](OC(=O)/C=C/c4ccccc4)[C@]12C)[C@H]3OC(C)=O`, the MIC [1] was 12.5 µg/mL (≈ 25.8 µM) and the MIC [2] was greater than 25 µg/mL.
In the case of `CC(=O)O[C@H]1CC[C@@H](C)[C@]23OC(C)(C)[C@H](C[C@H](OC(=O)/C=C/c4ccccc4)[C@]12C)[C@H]3O`, the MIC [1] was 25 µg/mL (≈ 56.5 µM) and the MIC [2] was greater than 25 µg/mL.
Compound `CC(=O)O[C@H]1[C@@H](O)C[C@](C)(O)[C@]23OC(C)(C)[C@H]([C@H](OC(=O)/C=C/c4ccccc4)[C@H](OC(=O)c4ccccc4)[C@]12C)[C@H]3O` has an MIC [1] greater than 25 µg/mL and an MIC [2] greater than 25 µg/mL.
In the case of `CC(=O)O[C@H]1CC[C@@H](C)[C@@]23C[C@@H](C[C@H](OC(=O)/C=C/c4ccccc4)[C@]12C)C(C)(C)O3`, the MIC [1] was greater than 25 µg/mL and the MIC [2] was greater than 25 µg/mL.
Work on `CC(=O)O[C@H]1[C@@H]2[C@@H](OC(=O)c3ccccc3)[C@@]3(OC2(C)C)[C@](C)([C@H]1OC(=O)c1ccccc1)[C@@H](OC(C)=O)[C@@H](O)C[C@]3(C)O` yielded an MIC [1] greater than 25 µg/mL and an MIC [2] greater than 25 µg/mL.
`CC(=O)O[C@H]1CC[C@@H](C)[C@]23OC(C)(C)[C@H]([C@H](OC(=O)/C=C/c4ccccc4)[C@H](OC(=O)c4ccccc4)[C@]12C)[C@H]3O` gave an MIC [1] of 12.5 µg/mL (≈ 22.2 µM) and an MIC [2] greater than 25 µg/mL.
For `CC(=O)O[C@H]1CC[C@](C)(O)[C@]23OC(C)(C)[C@H]([C@H](OC(=O)/C=C/c4ccccc4)[C@H](OC(=O)c4ccccc4)[C@]12C)[C@H]3O`, the MIC [1] was 12.5 µg/mL (≈ 21.6 µM) and the MIC [2] was greater than 25 µg/mL.
For `CC(=O)O[C@H]1CC[C@@H](C)[C@]23OC(C)(C)[C@H](C[C@H](OC(=O)c4ccccc4)[C@]12C)[C@H]3OC(=O)c1ccccc1`, the MIC [1] was 6.2 µg/mL (≈ 11.9 µM) and the MIC [2] was greater than 25 µg/mL.
`CC(=O)O[C@H]1CC[C@](C)(O)[C@]23OC(C)(C)[C@H]([C@H](OC(=O)/C=C/c4ccccc4)[C@H](OC(=O)c4ccccc4)[C@]12C)[C@H]3OC(C)=O` was tested, and the MIC [1] was 12.5 µg/mL (≈ 20.1 µM) and the MIC [2] was greater than 25 µg/mL.
Compound `NNC(=O)c1ccncc1` [ISONIAZID] has an MIC [1] of 4 µg/mL (≈ 29.2 µM) and an MIC [2] of 0.125 µg/mL (≈ 0.911 µM).
`CC(=O)O[C@H]1CC[C@](C)(O)[C@]23OC(C)(C)[C@H]([C@H](O)[C@H](OC(=O)c4ccccc4)[C@]12C)[C@H]3O` [REISSANTIN D] gave an MIC [1] greater than 25 µg/mL and an MIC [2] greater than 25 µg/mL.
Work on `CO[C@H]1/C=C/O[C@@]2(C)Oc3c(C)c(O)c4c(O)c(c(/C=N/N5CCN(C)CC5)c(O)c4c3C2=O)NC(=O)/C(C)=C\C=C\[C@H](C)[C@H](O)[C@@H](C)[C@@H](O)[C@@H](C)[C@H](OC(C)=O)[C@@H]1C` [RIFAMPIN] yielded an MIC [1] greater than 16 µg/mL and an MIC [2] of 0.063 µg/mL (≈ 0.0766 µM).
